ChEMBL document CHEMBL4732139, “Novel N-Methylated Cyclodepsipeptide Prodrugs for Targeted Cancer Therapy” (J Med Chem, 2021)
Activity calls are given as the source filed them. The rule behind the calls is not given here. Where a SMILES comes first, the peptide text is derived from it. Bridges are numbered along the chain shown (N, C = ends). [ ]: non-standard residue; d: D form. The star is where a group is joined. NMe2Val = CC(C)[C@@H](C(=O)*)N(C)C; NMeI = CC[C@H](C)[C@H](NC)C(=O)O; NMeT = CN[C@H](C(=O)O)[C@@H](C)O; NMeL = CN[C@@H](CC(C)C)C(=O)O; dHiv = CC(C)[C@@H](O)C(=O)O; NMeA = CN[C@@H](C)C(=O)O; dNMeA = CN[C@H](C)C(=O)O

Legend:
[1] = test system: A549; experiment: Cytotoxicity in human A549 cells assessed as reduction in cell viability incubated for 48 hrs by CCK8 assay; assay type: functional, cell-based
Method in brief: (§1)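 Cells grown in high-glucose DMEM with 10% FBS and penicillin/streptomycin at 37 °C, 5% CO₂. 3000−4000 cells/well seeded and preincubated overnight. Treated with a concentration gradient in quadruplicate for 48 h. Medium then replaced with 10% CCK-8 in fresh medium for 1 h at 37 °C, A450 read. IC50 from log(inhibitor)-response fit, mean SD of three independent experiments.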

[2] = test system: BT-549; experiment: Cytotoxicity in human BT-549 cells assessed as reduction in cell viability incubated for 48 hrs by CCK8 assay; assay type: functional, cell-based; method in brief: as §1
[3] = test system: BT-549; experiment: Cytotoxicity in human BT-549 cells assessed as reduction in cell viability incubated for 72 hrs by CCK8 assay; assay type: functional, cell-based
Method in brief: (§2)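 CCK-8 viability assay with a 72 h treatment. Cells seeded at 3000−4000/well and preincubated overnight. Concentration gradient applied in quadruplicate. Then 10% CCK-8 for 1 h at 37 °C and A450 read. IC50 by log(inhibitor)-response fitting.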

[4] = test system: A549; experiment: Cytotoxicity in human A549 cells assessed as reduction in cell viability incubated for 72 hrs by CCK8 assay; assay type: functional, cell-based; method in brief: as §2
[5] = test system: A549; experiment: Antitumor activity against human A549 cells xenografted in Balb/c mouse assessed as reduction in tumor mass at 5 mg/kg, iv dosed every 2 days for total 10 times and measured on day 21 relative to untreated control; assay type: functional; conditions: time 21 day
Method in brief: (§3)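 Six-week male Balb/c nude mice; 1 × 10⁷ A549 cells washed in cold PBS, suspended in serum-free high-glucose DMEM, injected s.c. in right flank. At ~50 mm³ (L × W × 1/2 W), randomized into two groups, n = 7 each. 5 mg/kg in 10% DMSO/PBS (1 mg/mL) given i.v. via tail vein every 2 days ×10. Vehicle control 10% DMSO/PBS. Tumor size and body weight measured before each injection. Tumors excised and weighed at end.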

[6] = test system: A549; experiment: Cytotoxicity in human A549 cells assessed as reduction in cell viability incubated for 48 hrs in absence of GSH-OEt by CCK8 assay; assay type: functional, cell-based; conditions: A549, 48 h; method in brief: as §1
[7] = test system: A549; experiment: Antitumor activity against human A549 cells xenografted in Balb/c mouse assessed as reduction in tumor size at 5 mg/kg, iv dosed every 2 days for total 10 times and measured on day 21; assay type: functional, organism-based; conditions: time 21.0 day; method in brief: as §3
[8] = test system: A549; experiment: Antitumor activity against human A549 cells xenografted in Balb/c mouse assessed as reduction in tumor growth at 5 mg/kg, iv dosed every 2 days for total 10 times and measured on day 21; assay type: functional, organism-based; conditions: time 21.0 day; method in brief: as §3
[9] = test system: A549; experiment: Cytotoxicity in human A549 cells assessed as reduction in cell viability incubated for 48 hrs in presence of GSH-OEt by CCK8 assay; assay type: functional, cell-based; conditions: A549, 48 h
Method in brief: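 A549 cells preincubated 2 h with 1 mM GSH-OEt, then exposed to compound for 48 h. Viability by CCK-8. Remaining steps: overnight-seeded cells (3000−4000/well), quadruplicate wells, 10% CCK-8 for 1 h at 37 °C, A450. IC50 by log(inhibitor)-response fit, mean of triplicate.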

[10] = Toxicity in Balb/c mouse xenografted with human A549 cells assessed as induction of weight loss at 5 mg/kg, iv dosed every 2 days for total 10 times and measured on day 21; assay type: organism-based; conditions: in vivo, 504 h, time 21 day; method in brief: as §3
[11] = Drug metabolism in PBS at 37 degC assessed as metabolite-1a formation at 50 uM in presence of DTT after 30 to 90 mins by RP-HPLC analysis; conditions: time 30-90 min
Method in brief: (§4)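 50 μM conjugate (from 2 mM DMSO stock) in 10% DMSO/PBS with 150 μM DTT (final) at 37 °C. Aliquots taken at 30, 60 and 90 min for RP-HPLC: C18, 10−100% CH₃CN over 20 min in 0.1% TFA water, 0.5 mL/min, detection at 220 and 254 nm. Three repeats.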

[12] = Drug metabolism in PBS at 37 degC assessed as metabolite-1a formation at 50 uM in presence of DTT after 30 mins by RP-HPLC analysis; method in brief: as §4
[13] = Toxicity in Balb/c mouse xenografted with human A549 cells assessed as induction of side effect at 5 mg/kg, iv dosed every 2 days for total 10 times and measured on day 21; assay type: organism-based; conditions: in vivo; method in brief: as §3
[14] = Drug metabolism in PBS at 37 degC assessed as parent compound disappearance at 50 uM in presence of DTT after 90 mins by RP-HPLC analysis; method in brief: as §4
[15] = test system: BT-549; experiment: Cytotoxicity in human BT-549 cells assessed as reduction in cell viability incubated for 48 hrs in absence of GSH-OEt by CCK8 assay; assay type: functional, cell-based; conditions: BT-549, 48 h; method in brief: as §1
[16] = Toxicity in Balb/c mouse assessed as induction of weight loss at 5 mg/kg, iv dosed every 2 days for total 10 times and measured on day 21; assay type: organism-based; conditions: in vivo, 504 h, time 21 day
Method in brief: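 Six-week male Balb/c nude mice, n = 3 per group, given various doses by i.v. injection every 2 days. Body weight monitored.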

[17] = Stability in PBS at 37 degC assessed as parent intact compound remaining level at 50 uM after 24 hrs by RP-HPLC analysis; assay type: physicochemical; conditions: read-out: Stabilty
Method in brief: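 50 μM compound in 10% DMSO/PBS without DTT or cathepsin B at 37 °C. Sampled at 0, 4, 8, 12 and 24 h and analyzed by RP-HPLC (C18, 10−100% CH₃CN/0.1% TFA over 20 min). Three repeats.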

[18] = Toxicity in Balb/c mouse assessed as induction of weight loss at 1 mg/kg, iv dosed every 2 days and measured on day 3; assay type: organism-based; conditions: in vivo, 72 h, time 3 day
Method in brief: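 In vivo tolerability in six-week-old male Balb/c nude mice (n = 3 per group). Compounds were given intravenously every 2 days at various dosages, and body weight was followed over time.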

remaining at 24 h, 50 µM [17] [%]	Compound	IC50 ([1]; a549)	IC50 ([2]; bt-549)	Activity [3]	Activity [4]	fold change (FC) [5]	IC50 [6] [µM]	Activity [7]	Activity [8]	IC50 [9] [µM]	Activity [10]	Drug metabolism [11]	Drug metabolism [12]	Activity [13]	Drug metabolism [14] [%]	IC50 [15] [µM]	Activity [16]	IC50 ([1]; Homo sapiens, A549, 48 h, read-out: IC50) [µM]	IC50 ([2]; Homo sapiens, BT-549, 48 h, read-out: IC50) [µM]	Activity [18]
	C#CCCC(=O)NCCCC[C@@H]1NC(=O)[C@@H](Cc2ccc(O)cc2)NC(=O)[C@H](CC(=O)O)NC(=O)CNC(=O)[C@H](CCCNC(=N)N)NC1=O	Not Active	Not Active	inactive	inactive															
> 90	CC[C@H](C)[C@H]1C(=O)N[C@@H](C)C(=O)N(C)[C@@H](CC(C)C)C(=O)N[C@@H](Cc2ccc(OC)cc2)C(=O)N(C)[C@H](C)C(=O)O[C@H](C)[C@H](N(C)C(=O)[C@H](CC(C)C)N(C)C(=O)[C@H](C)N(C)C(=O)[C@H](OC(=O)[C@H](C(C)C)[N+](C)(C)Cc2ccc(NC(=O)OCCSSCCn3cc(CCC(=O)NCCCC[C@@H]4NC(=O)[C@@H](Cc5ccc(O)cc5)NC(=O)[C@H](CC(=O)O)NC(=O)CNC(=O)[C@H](CCCNC(=N)N)NC4=O)nn3)cc2)C(C)C)C(=O)N(C)[C@@H](C)C(=O)N1C.O=C([O-])C(F)(F)F			Active	Active	4	0.262	Active	Active	0.0206	Non-Toxic	Metabolite detected	Metabolite detected	Non-Toxic	100	0.311	Non-Toxic			
	CC[C@H](C)[C@H]1C(=O)N[C@@H](C)C(=O)N(C)[C@@H](CC(C)C)C(=O)N[C@@H](Cc2ccc(OC)cc2)C(=O)N(C)[C@H](C)C(=O)O[C@H](C)[C@H](N(C)C(=O)[C@H](CC(C)C)N(C)C(=O)[C@H](C)N(C)C(=O)[C@H](OC(=O)[C@H](C(C)C)N(C)C)C(C)C)C(=O)N(C)[C@@H](C)C(=O)N1C (NMe2Val-[dHiv][NMeA][NMeL][NMeT][NMeA][NMeI]A[NMeL]Y(Me)[dNMeA]; ester 4-C)			Active	Active													0.0191	0.018	Toxic
